From ChEMBL document CHEMBL1139884, “Structure-based design, synthesis, and A-site rRNA cocrystal complexes of functionally novel aminoglycoside antibiotics: C2" ether analogues of paromomycin” (2007)
Converted amounts (≈) assume the structure as drawn. The source made the active and inactive calls. The calls are words filed in the database; no cut-off is given here.

Tests used:
Staphylococcus aureus [1] = test: Septicemia protection in Staphylococcus aureus Smith infected sc dosed BALB/c mouse after 2 weeks; type: functional; details: 336 h
How it was run: (§1)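 Female Balb/c mice (16-18 g), acclimated one week, 10 per group. Infection IP with 0.5 mL of 10^6 S. aureus (mouse-passaged Smith strain) in 10% hog gastric mucin. Compound dissolved in water, given subcutaneously in 0.5 mL at 1 h and 3 h post-infection as serial 2-fold dilutions from 75 to 0.125 mg/kg. Amikacin and neomycin served as control groups. Moribund mice counted per group; observation over two weeks.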

Escherichia coli = test: Antimicrobial activity against Escherichia coli ATCC 25922 after 20 to 24 hrs; type: functional
How it was run: (§2)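 Broth microdilution in duplicate; compound in 2.5% DMSO in water, overnight culture added to a final inoculum of about 10^2-10^3 CFU/well. Growth read as A595 after 20-24 h at 37°C, relative to a no-compound well. MIC reported as a range: complete inhibition at the higher concentration, viable cells at the lower. Ampicillin and tetracycline are the positive controls.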

Staphylococcus aureus [2] = test: Antimicrobial activity against Staphylococcus aureus ATCC 13709 after 20 to 24 hrs; type: functional; how it was run: as §2
Mus musculus [3] = test: Survival of Staphylococcus aureus Smith infected BALB/c mouse assessed as septicemia protection at 0.50 mg/kg, sc administered at 1 hr and 3 hrs postinfection after 2 weeks; type: functional, organism-based; parameters: dose 0.5 mg/kg; how it was run: as §1
Mus musculus [4] = test: Survival of Staphylococcus aureus Smith infected BALB/c mouse assessed as septicemia protection at 1.2 mg/kg, sc administered at 1 hr and 3 hrs postinfection after 2 weeks; type: functional, organism-based; parameters: dose 1.2 mg/kg; how it was run: as §1
Mus musculus [5] = test: Survival of Staphylococcus aureus Smith infected BALB/c mouse assessed as septicemia protection at 4.7 mg/kg, sc administered at 1 hr and 3 hrs postinfection after 2 weeks; type: functional, organism-based; parameters: dose 4.7 mg/kg; how it was run: as §1
Mus musculus [6] = test: Survival of Staphylococcus aureus Smith infected BALB/c mouse assessed as septicemia protection at 19 mg/kg, sc administered at 1 hr and 3 hrs postinfection after 2 weeks; type: functional, organism-based; parameters: dose 19 mg/kg; how it was run: as §1
Mus musculus [7] = test: Survival of Staphylococcus aureus Smith infected BALB/c mouse assessed as septicemia protection at 38 mg/kg, sc administered at 1 hr and 3 hrs postinfection after 2 weeks; type: functional, organism-based; parameters: dose 38 mg/kg; how it was run: as §1
Mus musculus [8] = test: Survival of Staphylococcus aureus Smith infected BALB/c mouse assessed as septicemia protection at 2.3 mg/kg, sc administered at 1 hr and 3 hrs postinfection after 2 weeks; type: functional, organism-based; parameters: dose 2.3 mg/kg; how it was run: as §1
Mus musculus [9] = test: Survival of Staphylococcus aureus Smith infected BALB/c mouse assessed as septicemia protection at 9.4 mg/kg, sc administered at 1 hr and 3 hrs postinfection after 2 weeks; type: functional, organism-based; parameters: dose 9.4 mg/kg; how it was run: as §1
Mus musculus [10] = test: Survival of Staphylococcus aureus Smith infected BALB/c mouse assessed as septicemia protection at 75 mg/kg, sc administered at 1 hr and 3 hrs postinfection after 2 weeks; type: functional, organism-based; parameters: dose 75 mg/kg; how it was run: as §1

SMILES	MIC (Escherichia coli) [µg/mL]	MIC (Staphylococcus aureus [2]) [µg/mL]	also measured
NC[C@@H]1O[C@H](O[C@H]2[C@@H](OCCNCc3cccnc3)[C@H](O[C@@H]3[C@@H](O)[C@H](N)C[C@H](N)[C@H]3O[C@H]3O[C@H](CO)[C@@H](O)[C@H](O)[C@H]3N)O[C@@H]2CO)[C@H](N)[C@@H](O)[C@@H]1O	12 (≈ 16 µM)	< 1.5	Activity (Mus musculus [4]): Active; Activity (Mus musculus [8]): Active; Activity (Mus musculus [5]): Active; Activity (Mus musculus [9]): Active; Activity (Mus musculus [6]): Active; Activity (Mus musculus [7]): Active; Activity (Mus musculus [10]): Active
NC[C@@H]1O[C@H](O[C@H]2[C@@H](OCCNCCN3C(=O)c4cccc5cccc(c45)C3=O)[C@H](O[C@@H]3[C@@H](O)[C@H](N)C[C@H](N)[C@H]3O[C@H]3O[C@H](CO)[C@@H](O)[C@H](O)[C@H]3N)O[C@@H]2CO)[C@H](N)[C@@H](O)[C@@H]1O	> 40	10 (≈ 11.3 µM)	
NC[C@@H]1O[C@H](O[C@H]2[C@@H](OCCNc3ccccn3)[C@H](O[C@@H]3[C@@H](O)[C@H](N)C[C@H](N)[C@H]3O[C@H]3O[C@H](CO)[C@@H](O)[C@H](O)[C@H]3N)O[C@@H]2CO)[C@H](N)[C@@H](O)[C@@H]1O	12 (≈ 16.3 µM)	2 (≈ 2.72 µM)	
NC[C@@H]1O[C@H](O[C@H]2[C@@H](OCC(O)c3ccccc3)[C@H](O[C@@H]3[C@@H](O)[C@H](N)C[C@H](N)[C@H]3O[C@H]3O[C@H](CO)[C@@H](O)[C@H](O)[C@H]3N)O[C@@H]2CO)[C@H](N)[C@@H](O)[C@@H]1O (stereo partly specified)	25 (≈ 34 µM)	3 (≈ 4.08 µM)	
NC[C@@H]1O[C@H](O[C@H]2[C@@H](OCCNCCc3ccc(-c4ccccc4)cc3)[C@H](O[C@@H]3[C@@H](O)[C@H](N)C[C@H](N)[C@H]3O[C@H]3O[C@H](CO)[C@@H](O)[C@H](O)[C@H]3N)O[C@@H]2CO)[C@H](N)[C@@H](O)[C@@H]1O	20 (≈ 23.8 µM)	5 (≈ 5.96 µM)	

Now those with a lower MIC (Escherichia coli), led by results:

MIC (Escherichia coli) [µg/mL]	MIC (Staphylococcus aureus [2]) [µg/mL]	SMILES	also measured
10 (≈ 11.4 µM)	0.6 (≈ 0.681 µM)	NC[C@@H]1O[C@H](O[C@H]2[C@@H](OCCN(CCCc3ccccc3)CCc3ccccc3)[C@H](O[C@H]3C(O[C@H]4O[C@H](CO)[C@@H](O)[C@H](O)[C@H]4N)[C@@H](N)C[C@@H](N)[C@@H]3O)O[C@@H]2CO)[C@H](N)[C@@H](O)[C@@H]1O (stereo partly specified)	
10 (≈ 12.3 µM)	1 (≈ 1.23 µM)	NC[C@@H]1O[C@H](O[C@H]2[C@@H](OCCNCCc3ccc4ccccc4c3)[C@H](O[C@@H]3[C@@H](O)[C@H](N)C[C@H](N)[C@H]3O[C@H]3O[C@H](CO)[C@@H](O)[C@H](O)[C@H]3N)O[C@@H]2CO)[C@H](N)[C@@H](O)[C@@H]1O	
3 (≈ 3.93 µM)	0.3 (≈ 0.393 µM)	NC[C@@H]1O[C@H](O[C@H]2[C@@H](OCCNCCc3ccccc3)[C@H](O[C@@H]3[C@@H](O)[C@H](N)C[C@H](N)[C@H]3O[C@H]3O[C@H](CO)[C@@H](O)[C@H](O)[C@H]3N)O[C@@H]2CO)[C@H](N)[C@@H](O)[C@@H]1O	ED90 (Staphylococcus aureus [1]): 0.25 mg/kg; Activity (Mus musculus [3]): Active; Activity (Mus musculus [4]): Active; Activity (Mus musculus [5]): Active; Activity (Mus musculus [6]): Active; Activity (Mus musculus [7]): Active
1.5 (≈ 2.02 µM)	3 (≈ 4.04 µM)	NC[C@@H]1O[C@H](O[C@H]2[C@@H](OCCNC3CCCNC3)[C@H](O[C@@H]3[C@@H](O)[C@H](N)C[C@H](N)[C@H]3O[C@H]3O[C@H](CO)[C@@H](O)[C@H](O)[C@H]3N)O[C@@H]2CO)[C@H](N)[C@@H](O)[C@@H]1O (stereo partly specified)	
